MC4R barr agon: agonists of human melanocortin 4 receptor (MC4R) beta-arrestin; actives 0.98% (n = 360,000); AID 540308; U2OS MC4R beta-arrestin complementation, luminescence; percent of melanotan II response, DMSO zero; activation, % at 8.9 µM;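 active = activation above a per-plate cutoff, the mean activation of sample wells on that plate plus 3 SD, cut at about 8% in these data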
MC4R antagonist: human MC4R antagonism in cAMP assay; P32245; MC4R-expressing cells, MTII-stimulated cAMP, LANCE TR-FRET; inhibition, % at 6.5 µM; actives 0.48% (n = 360,000);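 active = inhibition above its plate's cutoff, the mean of tested wells on that plate plus 3 SD, cut at about 29% in these data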
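Material – human MC4R-expressing U2OS cells · Repeats – no replicates · Detection – TR-FRET with Eu-cAMP and labeled anti-cAMP, 671 nm · Times – compound 30 min, challenge 1 h, detection 1 h · Compound – single nominal compound dose of 6.5 µM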
EBI2 antag: EBI2 (human) antagonism; EBI2 beta-arrestin recruitment, luminescence, 7a,25-OHC stimulated; inhibition, % at 5 µM; actives 0.81% (n = 360,000); in the data active = inhibition above about 38%;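 also: enzyme fragment complementation signal reports receptor beta-arrestin coupling in cells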
Target sequence (P32249 whole entry, looked up, the tested form may be a part): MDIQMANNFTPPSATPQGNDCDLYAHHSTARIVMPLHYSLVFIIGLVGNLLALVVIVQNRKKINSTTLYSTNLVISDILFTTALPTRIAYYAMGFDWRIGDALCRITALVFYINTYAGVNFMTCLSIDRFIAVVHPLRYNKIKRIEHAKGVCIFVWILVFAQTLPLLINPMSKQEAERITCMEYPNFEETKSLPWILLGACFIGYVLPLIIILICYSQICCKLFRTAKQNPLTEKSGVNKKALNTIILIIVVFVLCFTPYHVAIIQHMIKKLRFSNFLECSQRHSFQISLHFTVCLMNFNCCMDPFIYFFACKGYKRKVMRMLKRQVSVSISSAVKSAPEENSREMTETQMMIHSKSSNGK
m5-HT2A agonist: activates the mouse 5-HT2A serotonin receptor; CHO-K1 mHTR2A beta-arrestin complementation, luminescence; percent of 30 µM serotonin response; activation, % at 7.6 µM; actives 0.66% (n = 360,000); AID 624169;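 active = activation above a run cutoff, the mean activation of all tested compounds plus 3 SD, cut at about 14% in these data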
Of the large screens only hits and unclear results are named; the others gave an inactive call. Hits are enriched below; roughly 2.8% of the tested compounds scored in any of these assays.

Cc1[nH]nc2nc(SCC(=O)NCCC3=CCCCC3)n(-c3ccc(Br)cc3)c(=N)c12	MC4R barr agon 49
COc1ccccc1NS(=O)(=O)c1cc([N+](=O)[O-])ccc1N/N=C/c1c[nH]c2ccccc12	EBI2 antag 54.3
COc1cc(NC(=O)c2ccno2)cc(C(=O)Nc2cccc(C(F)(F)F)c2)c1	none
O=C(Nc1ccccc1)c1sc(Cl)nc1-c1ccccc1	none
CCN(CC)c1ccc2c(C)c(Cl)c(=O)oc2c1	none
O=C(Cn1ncc(Cl)c(Cl)c1=O)N1CCc2ccccc21	EBI2 antag 43
C=C1C(=O)O[C@@H]2[C@H]3O[C@]3(C)CC/C=C(\C)CC[C@@H]12	none
COc1cc(C(=O)Nc2nc3ccc(S(C)(=O)=O)cc3s2)cc(OC)c1C	MC4R barr agon 19
Clc1ccc(N=c2ssnc2Cl)nc1	EBI2 antag 85
CCc1ccc(Nc2cnn(-c3nc4ccccc4s3)c(=O)c2Cl)cc1	MC4R barr agon 8.2
O=S1(=O)N[C@H](Cc2ccccc2)COc2cccc(N3CCSCC3)c21	none (no result: MC4R barr agon, MC4R antagonist)
COc1ccc(C2CCCN2C(=O)Nc2ccc(C)c(C)c2)cc1OC (stereo not given)	EBI2 antag 51
COc1ccc2nc3ccccc3nc2c1NC(=O)c1ccc(Cl)cc1	MC4R barr agon 9.1
c1ccc(CN2CCN(c3ncnc4nc[nH]c34)CC2)cc1	m5-HT2A agonist 24
COc1ccc(CN2CCN(C(=O)C3CCC(CNS(=O)(=O)c4ccccc4)CC3)CC2)c(OC)c1OC (stereo not given)	none
O=C1NC[C@H](CCCCN2C[C@@H](Cc3ccccc3)N(Cc3ccccc3)C(=O)C2=O)N(CCC2CCCCC2)C1=O	none (no result: MC4R barr agon, MC4R antagonist)
CC(C)c1ccc(S(=O)(=O)/N=C2/C=C(Sc3ncn[nH]3)C(=O)c3ccccc32)cc1	MC4R antagonist 29
O=C(c1cccc(C(F)(F)F)c1)N1CCc2c([nH]c3ccccc23)C1C(F)(F)F (stereo not given)	MC4R barr agon 8.8
COc1ccc(NC(=O)CSc2nc3n[nH]c(C)c3c(=N)n2-c2ccc(Cl)c(C)c2)cc1OC	MC4R barr agon 25
Cc1cc(C)n(C(=O)c2cccc([N+](=O)[O-])c2)n1	none
CCC(=O)n1nc(-c2ccc(Cl)cc2)nc1SC	none
COc1ccccc1C1N(c2ccc(Cl)cc2)C(=O)C2CCCN21 (stereo not given)	none
CCOc1ccc(S(=O)(=O)Nc2ccc(F)cc2)c(C)c1C	MC4R barr agon 8.8
COc1ccc(CCC(C)NCCc2ccc(Cl)cc2Cl)cc1 (stereo not given)	MC4R barr agon 9.2
CCOc1ccc(C2c3[nH]c4ccccc4c3C[C@H]3C(=O)N(C4CCN(Cc5ccccc5)CC4)CC(=O)N23)cc1OC (stereo not given in full)	none
CC(=O)c1ccc(NC(=O)c2ccc3c(c2)C(=O)N(c2ccccn2)C3=O)cc1	none
COCCNC(=O)C1CCCN(C(=O)COc2ccc(Cl)cc2Cl)CC1 (stereo not given)	none
CCOC(=O)C1(C)CCCN(C(=O)CCc2ccccc2)C1 (stereo not given)	none
Oc1ccc(Cl)cc1C1=Nc2ccccc2N=C(c2ccco2)C1	MC4R barr agon 9.0
Cc1ccc(NC(=S)N/N=C/c2ccc([N+](=O)[O-])s2)cc1	EBI2 antag 50
CC(C)COC(=O)N(C)C[C@H]1OCc2cnnn2CCCC(=O)N([C@H](C)CO)C[C@H]1C	none
CCOC(=O)c1c(NC(=O)Cn2cc([N+](=O)[O-])cn2)sc2c1CCC2	MC4R barr agon 9.3
CN(C)c1ccc(C(=O)/C=C/c2ccccc2)cc1	EBI2 antag 76.0
Cc1ccc(C(=O)CN2/C(=C(\O)c3ccccc3)C(=O)c3ccccc3S2(=O)=O)c(C)c1	MC4R barr agon 12
CCOC(=O)c1ccc(NC(=O)Cn2nnc(-c3ccc(F)cc3)n2)cc1	none
CSc1cccc(NC(=O)Nc2nc3c(C)cccc3s2)c1	MC4R barr agon 9.1
Cc1ccc(S(=O)(=O)N2CCCCC2)cc1NS(=O)(=O)c1ccccc1F	none
CCCc1ccc(O)c(N=Cc2cc(Br)cc(OCC)c2O)c1	MC4R barr agon 12
CC(=O)c1nn(-c2ccccc2)cc1C(=O)c1ccc(C)cc1	EBI2 antag 56.3
CC(=O)Nc1nnc(SCc2cc(=O)c(OC(=O)c3ccccc3)co2)s1	none
COc1ccc(OC)c(-c2cc(C(=O)NC3CCCC3)c3ccccc3n2)c1	none
Cc1ccc2nc(-c3ccc(-c4cccc(Cl)c4)cc3)c(NCc3ccccc3)n2c1	EBI2 antag 58
C[C@H](CO)N1C[C@H](C)[C@@H](CN(C)S(=O)(=O)c2cccc(C#N)c2)OCc2cn(nn2)CCCC1=O	none
Cc1nn(Cc2c(F)c(F)c(F)c(F)c2F)c(C)c1NC(=O)c1ccc(COc2ccc(Cl)cc2Cl)o1	none

Screening data: PubChem, several laboratories
